What all share (assay type): functional, cell-based
Conditions in all cases: COS-1

Assay [1] deals with T1, Thyroid hormone receptor beta (Homo sapiens) (UniProt P10828).
T1 sequence (whole entry): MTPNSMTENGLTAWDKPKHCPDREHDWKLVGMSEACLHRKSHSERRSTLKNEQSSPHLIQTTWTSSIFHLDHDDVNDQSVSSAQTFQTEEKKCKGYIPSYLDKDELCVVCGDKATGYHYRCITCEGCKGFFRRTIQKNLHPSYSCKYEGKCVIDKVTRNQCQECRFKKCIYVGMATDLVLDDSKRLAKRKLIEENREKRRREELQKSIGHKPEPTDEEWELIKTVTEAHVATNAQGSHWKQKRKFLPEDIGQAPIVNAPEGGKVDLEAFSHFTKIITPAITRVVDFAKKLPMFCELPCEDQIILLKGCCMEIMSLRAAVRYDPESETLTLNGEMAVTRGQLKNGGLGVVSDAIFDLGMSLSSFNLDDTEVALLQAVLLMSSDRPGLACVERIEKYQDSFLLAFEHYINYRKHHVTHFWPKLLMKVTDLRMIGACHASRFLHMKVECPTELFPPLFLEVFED
The assay can be described thus: Agonist activity at human thyroid hormone receptor beta-1 expressed in COS1 cells by transactivation assay after 40 hrs. A digest of the protocol:
(§1)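 COS-1 cells were seeded at 8 × 10⁴ per well in 5% FBS/DMEM and grown overnight at 37 °C, 5% CO₂. In serum-free DMEM with Lipofectamine 2000 they were transfected with pCMX-hTRα1 (α1) or pCDNA-hTRβ1 (β1) (100 ng), (TREpal)₃-TKLUC reporter (200 ng) and pCMVβ reference. After 4–5 h, charcoal-dextran FBS medium and compounds (final 0.5% EtOH) were added for 40 h. Read-out was luciferase normalised to β-galactosidase.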

For assay [2], the target named is T1, Thyroid hormone receptor beta (Homo sapiens). The assay is described as follows: Antagonist activity at human thyroid hormone receptor beta-1 expressed in COS1 cells by transactivation assay after 40 hrs. A digest of the protocol: (§2)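 Same COS-1 transfection (pCMX-hTRα1 or pCDNA-hTRβ1 with (TREpal)₃-TKLUC and pCMVβ) and 40 h treatment in charcoal-dextran FBS medium, 0.5% EtOH final. Compounds were added alongside 3 × 10⁻⁹ M T₃. Luciferase was normalised to β-galactosidase and expressed as percent of the T₃-alone value (100%). Means ± SD, n = 3.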

For assay [3], the target named is T2, Thyroid hormone receptor alpha (Homo sapiens) (UniProt P10827).
T2 sequence (whole entry): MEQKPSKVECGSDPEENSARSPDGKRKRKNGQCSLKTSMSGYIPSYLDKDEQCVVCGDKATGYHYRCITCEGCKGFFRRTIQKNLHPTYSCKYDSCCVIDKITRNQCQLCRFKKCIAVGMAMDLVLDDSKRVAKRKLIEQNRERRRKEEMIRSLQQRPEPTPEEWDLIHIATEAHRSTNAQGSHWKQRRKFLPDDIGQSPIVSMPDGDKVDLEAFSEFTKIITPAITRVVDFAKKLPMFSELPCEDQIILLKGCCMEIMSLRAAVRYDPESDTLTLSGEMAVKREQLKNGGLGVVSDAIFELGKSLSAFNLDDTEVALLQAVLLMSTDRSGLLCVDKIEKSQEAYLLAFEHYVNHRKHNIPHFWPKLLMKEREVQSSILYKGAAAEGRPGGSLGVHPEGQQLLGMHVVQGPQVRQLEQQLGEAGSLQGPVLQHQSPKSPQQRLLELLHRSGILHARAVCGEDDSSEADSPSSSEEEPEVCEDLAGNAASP
The assay is described as follows: Antagonist activity at human thyroid hormone receptor alpha-1 expressed in COS1 cells by transactivation assay after 40 hrs. A digest of the protocol: as §2

Assay [4] addresses T2, Thyroid hormone receptor alpha (Homo sapiens). The assay is described as follows: Agonist activity at human thyroid hormone receptor alpha-1 expressed in COS1 cells by transactivation assay after 40 hrs. A digest of the protocol:
as §1

Calls of active or inactive are those of the source. The rule behind the calls is not given here.

Take `Cc1cc(CC2SC(=O)NC2=O)cc(C)c1N(CC1CC1)c1ccc(O)c(C(C)C)c1` (stereo not drawn): the outcome in assay [1] and in assay [4] was inactive. Besides, the result in assay [2] and in assay [3] was Active.
On to `CCCCCCN(c1ccc(O)c(C(C)C)c1)c1c(C)cc(CC2SC(=O)NC2=O)cc1C` (stereo not drawn), for which the result in assay [1] and in assay [4] was inactive. Also, the result in assay [2] and in assay [3] was Active.
Turning to `Cc1cc(CC2SC(=O)NC2=O)cc(C)c1N(Cc1ccccc1)c1ccc(O)c(C(C)C)c1` (stereo not drawn), the outcome in assay [1] and in assay [4] was inactive. The result in assay [2] and in assay [3] was Active.
Regarding `Cc1cc(CC2SC(=O)NC2=O)cc(C)c1N(CC(C)C)c1ccc(O)c(C(C)C)c1` (stereo not drawn), the outcome in assay [1] and in assay [4] was inactive. Also, the result in assay [2] and in assay [3] was Active.
For `CC(C)=CCN(c1ccc(O)c(C(C)C)c1)c1c(C)cc(CC2SC(=O)NC2=O)cc1C` (stereo not drawn), the result in assay [1] and in assay [4] was inactive. The result in assay [2] and in assay [3] was Active.
With `Cc1cc(CC2SC(=O)NC2=O)cc(C)c1N(C)c1ccc(O)c(C(C)C)c1` (stereo not drawn), the outcome in assay [1] and in assay [4] was Active. Also, the result in assay [2] and in assay [3] was inactive.
For `Cc1cc(CC2SC(=O)NC2=O)cc(C)c1N(CC1CCCCC1)c1ccc(O)c(C(C)C)c1` (stereo not drawn), the result in assay [1] and in assay [4] was inactive. For the same compound, the result in assay [2] and in assay [3] was Active.
